Reference: paper PMC6525014 (Journal of labelled compounds & radiopharmaceuticals, 2019)

Experiments:
[1] = Metabolic stability in pooled human liver microsomes; assay type: in vitro ADME; details: for half-life at 1 μM: human, pooled human liver microsomes, pH 7.4
Summary of the method: (§1)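 Pooled liver microsomes (CD-1 mouse, SD rat or human) at 0.5 mg/mL, with 1 μM test compound, 1.7 mM β-NADPH and 3.3 mM MgCl2 in 0.1 M phosphate pH 7.4, 37°C, DMSO <0.1% final. Samples at 0, 5, 10, 15, 30, 45, 60 min were quenched in cold acetonitrile with internal standard. Parent remaining measured by negative-ion MRM LC–MS/MS. t1/2 from ln(remaining) versus time. Controls: no-NADPH, verapamil.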

[2] = Metabolic stability in pooled CD-1 mouse liver microsomes; assay type: in vitro ADME; details: for half-life at 1 μM: CD-1, mouse, pooled mouse liver microsomes, pH 7.4
Summary of the method: as §1

[3] = Metabolic stability in pooled SD rat liver microsomes; assay type: in vitro ADME; details: for half-life at 1 μM: SD, rat, pooled rat liver microsomes, pH 7.4
Summary of the method: as §1

obese mice = details: earlier work of the authors; cited from earlier work

Compound: CC(C)c1ccc2oc3nc(N)c(C(=O)O)cc3c(=O)c2c1 [Compound 1, amlexanox]
- more unmetabolized amlexanox remaining compared to d2-amlexanox ([1]; human liver microsomes, after 60 min): about 8%
- half-life at 1 μM [1]: > 1 h
- half-life at 1 μM [2]: > 1 h
- more unmetabolized amlexanox remaining compared to d2-amlexanox ([2]; mice liver microsomes, after 60 min): about 8%
- half-life at 1 μM [3]: > 1 h
- effects in obese mice (obese mice): weight loss in obese mice, improved insulin sensitivity, and reduced hepatic steatosis and inflammation

Compound: [2H]CC([2H])(C)c1ccc2oc3nc(N)c(C(=O)O)cc3c(=O)c2c1 (stereo not shown) [Compound 5, 2-Amino-5-oxo-7-(propan-2-yl-1,2-d2)-5H-chromeno[2,3-b]pyridine-3-carboxylic acid]
- half-life at 1 μM [1]: > 1 h
- half-life at 1 μM [2]: > 1 h
- half-life at 1 μM [3]: > 1 h
- stability relative to amlexanox ([3]; rat liver microsomes): more stable than amlexanox (1)
